Values after ≈ are worked out from the molar mass of the structure shown.
How the values were obtained:
Assay type in all cases: functional
Pseudomonas aeruginosa = test: Antibacterial activity against Pseudomonas aeruginosa MTCC 1688 after 24 hrs by serial broth dilution method; conditions: MTCC 1688, 24 h
Summary of the method: (§1)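 Read-out was the individual minimum inhibitory concentration for each bacterial or fungal strain.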

Streptococcus pyogenes = test: Antibacterial activity against Streptococcus pyogenes MTCC 442 after 24 hrs by serial broth dilution method; conditions: MTCC 442, 24 h; summary of the method: as §1
Aspergillus niger = test: Antifungal activity against Aspergillus niger MTCC 282 after 48 hrs by serial broth dilution method; conditions: MTCC 282, 48 h; summary of the method: as §1
Aspergillus clavatus = test: Antifungal activity against Aspergillus clavatus MTCC 1323 after 48 hrs by serial broth dilution method; conditions: MTCC 1323, 48 h; summary of the method: as §1
Candida albicans = test: Antifungal activity against Candida albicans MTCC 227 after 48 hrs by serial broth dilution method; conditions: MTCC 227, 48 h; summary of the method: as §1
Staphylococcus aureus = test: Antibacterial activity against Staphylococcus aureus MTCC 96 after 24 hrs by serial broth dilution method; conditions: MTCC 96, 24 h; summary of the method: as §1
Escherichia coli = test: Antibacterial activity against Escherichia coli MTCC 443 after 24 hrs by serial broth dilution method; conditions: MTCC 443, 24 h; summary of the method: as §1

Row | SMILES | MIC (Pseudomonas aeruginosa) | MIC (Streptococcus pyogenes) | MIC (Aspergillus niger) | MIC (Aspergillus clavatus) | MIC (Candida albicans) | MIC (Staphylococcus aureus) | MIC (Escherichia coli)
1 | O=C1CSC(N2N=C(c3ccc([N+](=O)[O-])cc3)CC2c2cc3cc(F)ccc3nc2Cl)=N1 (centres undefined) | 100 µg/mL (≈ 213 µM) | 50 µg/mL (≈ 106 µM) | 100 µg/mL (≈ 213 µM) | 100 µg/mL (≈ 213 µM) | 250 µg/mL (≈ 532 µM) | 250 µg/mL (≈ 532 µM) | 50 µg/mL (≈ 106 µM)
2 | O=C(CN1CCOCC1)Nc1nc(-c2ccccc2F)cc(-c2cc3cc(F)ccc3nc2Cl)n1 | 25 µg/mL (≈ 50.4 µM) | 50 µg/mL (≈ 101 µM) | 50 µg/mL (≈ 101 µM) | 25 µg/mL (≈ 50.4 µM) | 100 µg/mL (≈ 202 µM) | 50 µg/mL (≈ 101 µM) | 12.5 µg/mL (≈ 25.2 µM)
3 | O=C(CN1CCOCC1)Nc1nc(-c2ccc(F)cc2)cc(-c2cc3cc(F)ccc3nc2Cl)n1 | 50 µg/mL (≈ 101 µM) | 100 µg/mL (≈ 202 µM) | 100 µg/mL (≈ 202 µM) | 100 µg/mL (≈ 202 µM) | 100 µg/mL (≈ 202 µM) | 100 µg/mL (≈ 202 µM) | 50 µg/mL (≈ 101 µM)
4 | O=C1CSC(N2N=C(c3cccc(F)c3)CC2c2cc3cc(F)ccc3nc2Cl)=N1 (centres undefined) | 250 µg/mL (≈ 564 µM) | 500 µg/mL (≈ 1130 µM) | 500 µg/mL (≈ 1130 µM) | 500 µg/mL (≈ 1130 µM) | 100 µg/mL (≈ 226 µM) | 500 µg/mL (≈ 1130 µM) | 500 µg/mL (≈ 1130 µM)
5 | O=C1CSC(N2N=C(c3ccccc3Cl)CC2c2cc3cc(F)ccc3nc2Cl)=N1 (centres undefined) | 100 µg/mL (≈ 218 µM) | 50 µg/mL (≈ 109 µM) | 100 µg/mL (≈ 218 µM) | 50 µg/mL (≈ 109 µM) | 500 µg/mL (≈ 1090 µM) | 250 µg/mL (≈ 544 µM) | 50 µg/mL (≈ 109 µM)
6 | O=C1CSC(N2N=C(c3ccc(F)cc3)CC2c2cc3cc(F)ccc3nc2Cl)=N1 (centres undefined) | 50 µg/mL (≈ 113 µM) | 25 µg/mL (≈ 56.4 µM) | 250 µg/mL (≈ 564 µM) | 100 µg/mL (≈ 226 µM) | 1000 µg/mL (≈ 2260 µM) | 100 µg/mL (≈ 226 µM) | 50 µg/mL (≈ 113 µM)
7 | O=C(CN1CCOCC1)Nc1nc(-c2ccccc2O)cc(-c2cc3cc(F)ccc3nc2Cl)n1 | 500 µg/mL (≈ 1010 µM) | 500 µg/mL (≈ 1010 µM) | 250 µg/mL (≈ 506 µM) | 500 µg/mL (≈ 1010 µM) | 1000 µg/mL (≈ 2020 µM) | 500 µg/mL (≈ 1010 µM) | 1000 µg/mL (≈ 2020 µM)
8 | O=C(CN1CCOCC1)Nc1nc(-c2cccc(F)c2)cc(-c2cc3cc(F)ccc3nc2Cl)n1 | 100 µg/mL (≈ 202 µM) | 250 µg/mL (≈ 504 µM) | 250 µg/mL (≈ 504 µM) | 250 µg/mL (≈ 504 µM) | 250 µg/mL (≈ 504 µM) | 250 µg/mL (≈ 504 µM) | 100 µg/mL (≈ 202 µM)
9 | O=C1CSC(N2N=C(c3cccc([N+](=O)[O-])c3)CC2c2cc3cc(F)ccc3nc2Cl)=N1 (centres undefined) | 500 µg/mL (≈ 1060 µM) | 500 µg/mL (≈ 1060 µM) | 100 µg/mL (≈ 213 µM) | 50 µg/mL (≈ 106 µM) | 500 µg/mL (≈ 1060 µM) | 1000 µg/mL (≈ 2130 µM) | 250 µg/mL (≈ 532 µM)
10 | O=C(CN1CCOCC1)Nc1nc(-c2ccccc2Cl)cc(-c2cc3cc(F)ccc3nc2Cl)n1 | 100 µg/mL (≈ 195 µM) | 100 µg/mL (≈ 195 µM) | 100 µg/mL (≈ 195 µM) | 100 µg/mL (≈ 195 µM) | 500 µg/mL (≈ 976 µM) | 100 µg/mL (≈ 195 µM) | 50 µg/mL (≈ 97.6 µM)
11 | O=C1CSC(N2N=C(c3ccccc3[N+](=O)[O-])CC2c2cc3cc(F)ccc3nc2Cl)=N1 (centres undefined) | 12.5 µg/mL (≈ 26.6 µM) | 25 µg/mL (≈ 53.2 µM) | 25 µg/mL (≈ 53.2 µM) | 12.5 µg/mL (≈ 26.6 µM) | 100 µg/mL (≈ 213 µM) | 100 µg/mL (≈ 213 µM) | 25 µg/mL (≈ 53.2 µM)
12 | O=C(CN1CCOCC1)Nc1nc(-c2ccc(Cl)cc2)cc(-c2cc3cc(F)ccc3nc2Cl)n1 | 50 µg/mL (≈ 97.6 µM) | 100 µg/mL (≈ 195 µM) | 100 µg/mL (≈ 195 µM) | 100 µg/mL (≈ 195 µM) | 250 µg/mL (≈ 488 µM) | 250 µg/mL (≈ 488 µM) | 100 µg/mL (≈ 195 µM)
13 | O=C1CSC(N2N=C(c3ccccc3)CC2c2cc3cc(F)ccc3nc2Cl)=N1 (centres undefined) | 250 µg/mL (≈ 588 µM) | 1000 µg/mL (≈ 2350 µM) | 1000 µg/mL (≈ 2350 µM) | 500 µg/mL (≈ 1180 µM) | 1000 µg/mL (≈ 2350 µM) | 500 µg/mL (≈ 1180 µM) | 500 µg/mL (≈ 1180 µM)
14 | O=C(CN1CCOCC1)Nc1nc(-c2ccccc2[N+](=O)[O-])cc(-c2cc3cc(F)ccc3nc2Cl)n1 | 100 µg/mL (≈ 191 µM) | 50 µg/mL (≈ 95.6 µM) | 50 µg/mL (≈ 95.6 µM) | 100 µg/mL (≈ 191 µM) | 100 µg/mL (≈ 191 µM) | 50 µg/mL (≈ 95.6 µM) | 100 µg/mL (≈ 191 µM)
15 | O=C(CN1CCOCC1)Nc1nc(-c2cccc([N+](=O)[O-])c2)cc(-c2cc3cc(F)ccc3nc2Cl)n1 | 100 µg/mL (≈ 191 µM) | 100 µg/mL (≈ 191 µM) | 100 µg/mL (≈ 191 µM) | 500 µg/mL (≈ 956 µM) | 250 µg/mL (≈ 478 µM) | 250 µg/mL (≈ 478 µM) | 250 µg/mL (≈ 478 µM)
16 | COc1ccc(-c2cc(-c3cc4cc(F)ccc4nc3Cl)nc(NC(=O)CN3CCOCC3)n2)cc1 | 250 µg/mL (≈ 492 µM) | 250 µg/mL (≈ 492 µM) | 250 µg/mL (≈ 492 µM) | 500 µg/mL (≈ 984 µM) | 1000 µg/mL (≈ 1970 µM) | 500 µg/mL (≈ 984 µM) | 500 µg/mL (≈ 984 µM)
17 | O=C(O)c1cn(C2CC2)c2cc(N3CCNCC3)c(F)cc2c1=O [CIPROFLOXACIN] | – | 50 µg/mL (≈ 151 µM) | – | – | – | 50 µg/mL (≈ 151 µM) | 25 µg/mL (≈ 75.4 µM)
18 | O=C(CN1CCOCC1)Nc1nc(-c2ccc(O)cc2)cc(-c2cc3cc(F)ccc3nc2Cl)n1 | 1000 µg/mL (≈ 2020 µM) | 1000 µg/mL (≈ 2020 µM) | 500 µg/mL (≈ 1010 µM) | 1000 µg/mL (≈ 2020 µM) | 500 µg/mL (≈ 1010 µM) | 1000 µg/mL (≈ 2020 µM) | 500 µg/mL (≈ 1010 µM)
19 | O=C1CSC(N2N=C(c3ccc(O)cc3)CC2c2cc3cc(F)ccc3nc2Cl)=N1 (centres undefined) | 250 µg/mL (≈ 567 µM) | 250 µg/mL (≈ 567 µM) | 500 µg/mL (≈ 1130 µM) | 1000 µg/mL (≈ 2270 µM) | 1000 µg/mL (≈ 2270 µM) | 500 µg/mL (≈ 1130 µM) | 500 µg/mL (≈ 1130 µM)
20 | COC1=CC(=O)C[C@@H](C)[C@]12Oc1c(Cl)c(OC)cc(OC)c1C2=O [GRISEOFULVIN] | – | – | 100 µg/mL (≈ 283 µM) | 100 µg/mL (≈ 283 µM) | 500 µg/mL (≈ 1420 µM) | – | –
21 | COc1ccc(C2=NN(C3=NC(=O)CS3)C(c3cc4cc(F)ccc4nc3Cl)C2)cc1 (centres undefined) | 1000 µg/mL (≈ 2200 µM) | 1000 µg/mL (≈ 2200 µM) | 500 µg/mL (≈ 1100 µM) | 500 µg/mL (≈ 1100 µM) | 1000 µg/mL (≈ 2200 µM) | 500 µg/mL (≈ 1100 µM) | 1000 µg/mL (≈ 2200 µM)
22 | O=C1CSC(N2N=C(c3ccccc3O)CC2c2cc3cc(F)ccc3nc2Cl)=N1 (centres undefined) | 500 µg/mL (≈ 1130 µM) | 500 µg/mL (≈ 1130 µM) | 1000 µg/mL (≈ 2270 µM) | 1000 µg/mL (≈ 2270 µM) | 1000 µg/mL (≈ 2270 µM) | 1000 µg/mL (≈ 2270 µM) | 250 µg/mL (≈ 567 µM)
23 | O=C(CN1CCOCC1)Nc1nc(-c2ccc([N+](=O)[O-])cc2)cc(-c2cc3cc(F)ccc3nc2Cl)n1 | 50 µg/mL (≈ 95.6 µM) | 100 µg/mL (≈ 191 µM) | 100 µg/mL (≈ 191 µM) | 50 µg/mL (≈ 95.6 µM) | 100 µg/mL (≈ 191 µM) | 100 µg/mL (≈ 191 µM) | 25 µg/mL (≈ 47.8 µM)
24 | O=C1CSC(N2N=C(c3ccc(Cl)cc3)CC2c2cc3cc(F)ccc3nc2Cl)=N1 (centres undefined) | 250 µg/mL (≈ 544 µM) | 50 µg/mL (≈ 109 µM) | 50 µg/mL (≈ 109 µM) | 100 µg/mL (≈ 218 µM) | 500 µg/mL (≈ 1090 µM) | 50 µg/mL (≈ 109 µM) | 500 µg/mL (≈ 1090 µM)
25 | O=C(CN1CCOCC1)Nc1nc(-c2ccccc2)cc(-c2cc3cc(F)ccc3nc2Cl)n1 | 500 µg/mL (≈ 1050 µM) | 250 µg/mL (≈ 523 µM) | 500 µg/mL (≈ 1050 µM) | 250 µg/mL (≈ 523 µM) | 1000 µg/mL (≈ 2090 µM) | 500 µg/mL (≈ 1050 µM) | 250 µg/mL (≈ 523 µM)
26 | O=C1CSC(N2N=C(c3ccccc3F)CC2c2cc3cc(F)ccc3nc2Cl)=N1 (centres undefined) | 50 µg/mL (≈ 113 µM) | 100 µg/mL (≈ 226 µM) | 50 µg/mL (≈ 113 µM) | 500 µg/mL (≈ 1130 µM) | 250 µg/mL (≈ 564 µM) | 100 µg/mL (≈ 226 µM) | 25 µg/mL (≈ 56.4 µM)
